# Experimental data from ChEMBL document CHEMBL3232893, “Design of antiviral stapled peptides containing a biphenyl cross-linker” (Bioorg Med Chem Lett, 2014).
# Tests used:
# [1] = tested on: Human immunodeficiency virus 1; assay: Antiviral activity against HIV-1 pseudotyped virus expressing HIV-1 isolate B envelope PVO, clone 4 (SVPB11) assessed as reduction of luciferase production after 3 days by single-cycle neutralization assay; format: functional, organism-based; conditions: Human immunodeficiency virus 1, 72 h
# Outline: (§1)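 Single-cycle assay using pseudoviruses carrying Env from primary HIV-1 isolates of subtypes A, A/D, A/G, B, C and D reference viruses. Read-out is luciferase production, and IC50 is determined.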
# [2] = tested on: Human immunodeficiency virus 1; assay: Antiviral activity against HIV-1 pseudotyped virus expressing HIV-1 isolate D envelope QA013.70I.ENV.M12 assessed as reduction of luciferase production after 3 days by single-cycle neutralization assay; format: functional, organism-based; conditions: Human immunodeficiency virus 1, 72 h; outline: as §1
# [3] = tested on: Human immunodeficiency virus 1; assay: Antiviral activity against HIV-1 pseudotyped virus expressing HIV-1 isolate AD envelope QA790.204I.ENV.A4 assessed as reduction of luciferase production after 3 days by single-cycle neutralization assay; format: functional, organism-based; conditions: Human immunodeficiency virus 1, 72 h; outline: as §1
# [4] = Binding affinity to HIV-1 Yu2 full-length gp120 by surface plasmon resonance analysis; parameters: species or system Human immunodeficiency virus type 1 (isolate YU2)
# Outline: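 Gp120 binding was measured by SPR. Sensorgrams were fitted to a 1:1 Langmuir model to give ka and kd, and Kd was calculated from these rate constants.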
# [5] = tested on: Human immunodeficiency virus 1; assay: Antiviral activity against HIV-1 pseudotyped virus expressing HIV-1 isolate B envelope pCAAN5342 clone A2 (SVPB19) assessed as reduction of luciferase production after 3 days by single-cycle neutralization assay; format: functional, organism-based; conditions: Human immunodeficiency virus 1, 72 h; outline: as §1
# [6] = tested on: Human immunodeficiency virus 1; assay: Antiviral activity against HIV-1 pseudotyped virus expressing HIV-1 isolate D envelope QA465.59M.ENV.A1 assessed as reduction of luciferase production after 3 days by single-cycle neutralization assay; format: functional, organism-based; conditions: Human immunodeficiency virus 1, 72 h; outline: as §1
# [7] = Cytotoxicity against human TZM-bl cells after 3 days by XTT assay; format: cell-based
# [8] = tested on: Human immunodeficiency virus 1; assay: Antiviral activity against HIV-1 pseudotyped virus expressing HIV-1 isolate D envelope QA465.59M.ENV.D1 assessed as reduction of luciferase production after 3 days by single-cycle neutralization assay; format: functional, organism-based; conditions: Human immunodeficiency virus 1, 72 h; outline: as §1
# [9] = tested on: Human immunodeficiency virus 1; assay: Antiviral activity against HIV-1 pseudotyped virus expressing HIV-1 isolate D envelope QD435.100M.ENV.B5 assessed as reduction of luciferase production after 3 days by single-cycle neutralization assay; format: functional, organism-based; conditions: Human immunodeficiency virus 1, 72 h; outline: as §1
# [10] = tested on: Human immunodeficiency virus 1; assay: Antiviral activity against HIV-1 pseudotyped virus expressing HIV-1 isolate AG envelope CRF02_AG (clone 263) assessed as reduction of luciferase production after 3 days by single-cycle neutralization assay; format: functional, organism-based; conditions: Human immunodeficiency virus 1, 72 h; outline: as §1
# [11] = tested on: Human immunodeficiency virus 1; assay: Antiviral activity against HIV-1 pseudotyped virus expressing HIV-1 isolate A envelope QF495.23M.ENV.A3 assessed as reduction of luciferase production after 3 days by single-cycle neutralization assay; format: functional, organism-based; conditions: Human immunodeficiency virus 1, 72 h; outline: as §1
# [12] = tested on: Human immunodeficiency virus 1; assay: Antiviral activity against HIV-1 pseudotyped virus expressing HIV-1 isolate C envelope ZM135M.PL10a, SVPC15 assessed as reduction of luciferase production after 3 days by single-cycle neutralization assay; format: functional, organism-based; conditions: Human immunodeficiency virus 1, 72 h; outline: as §1
# [13] = tested on: Human immunodeficiency virus 1; assay: Antiviral activity against HIV-1 pseudotyped virus expressing HIV-1 isolate A envelope QB726.70M.ENV.B3 assessed as reduction of luciferase production after 3 days by single-cycle neutralization assay; format: functional, organism-based; conditions: Human immunodeficiency virus 1, 72 h; outline: as §1
# [14] = tested on: Human immunodeficiency virus 1; assay: Antiviral activity against HIV-1 pseudotyped virus expressing HIV-1 isolate B envelope SC422661, clone B (SVPB8) assessed as reduction of luciferase production after 3 days by single-cycle neutralization assay; format: functional, organism-based; conditions: Human immunodeficiency virus 1, 72 h; outline: as §1
# [15] = tested on: Human immunodeficiency virus 1; assay: Antiviral activity against HIV-1 pseudotyped virus expressing HIV-1 isolate B envelope pREJO4541 clone 67 (SVPB16) assessed as reduction of luciferase production after 3 days by single-cycle neutralization assay; format: functional, organism-based; conditions: Human immunodeficiency virus 1, 72 h; outline: as §1
# [16] = tested on: Human immunodeficiency virus 1; assay: Antiviral activity against HIV-1 pseudotyped virus expressing HIV-1 isolate C envelope HIV-26191-2, clone 48 assessed as reduction of luciferase production after 3 days by single-cycle neutralization assay; format: functional, organism-based; conditions: Human immunodeficiency virus 1, 72 h; outline: as §1
# [17] = tested on: Human immunodeficiency virus 1; assay: Antiviral activity against HIV-1 pseudotyped virus expressing HIV-1 isolate B envelope pRHPA4259 clone 7 (SVPB14) assessed as reduction of luciferase production after 3 days by single-cycle neutralization assay; format: functional, organism-based; conditions: Human immunodeficiency virus 1, 72 h; outline: as §1
# [18] = tested on: Human immunodeficiency virus 1; assay: Antiviral activity against HIV-1 pseudotyped virus expressing HIV-1 isolate C envelope ZM233M.PB6, SVPC9 assessed as reduction of luciferase production after 3 days by single-cycle neutralization assay; format: functional, organism-based; conditions: Human immunodeficiency virus 1, 72 h; outline: as §1
# [19] = tested on: Human immunodeficiency virus 1; assay: Antiviral activity against HIV-1 NL4-3-HXB2 pseudovirus co-transfected with luciferase gene infected in human TZM-bl cells assessed as reduction of luciferase production after 3 days by single-cycle neutralization assay; format: functional, organism-based; conditions: Human immunodeficiency virus 1, NL4-3-HXB2, TZM-bl, 72 h
# Outline: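 Single-cycle neutralization in TZM-bl cells; read-out is reduction of luciferase production. IC50 derived from dose-response.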
# [20] = tested on: Human immunodeficiency virus 1; assay: Antiviral activity against HIV-1 pseudotyped virus expressing HIV-1 isolate AG envelope CRF02_AG (clone 211) assessed as reduction of luciferase production after 3 days by single-cycle neutralization assay; format: functional, organism-based; conditions: Human immunodeficiency virus 1, 72 h; outline: as §1
# [21] = tested on: Human immunodeficiency virus 1; assay: Antiviral activity against HIV-1 pseudotyped virus expressing HIV-1 isolate A envelope QH343.21M.ENV.A10 assessed as reduction of luciferase production after 3 days by single-cycle neutralization assay; format: functional, organism-based; conditions: Human immunodeficiency virus 1, 72 h; outline: as §1
# [22] = tested on: Human immunodeficiency virus 1; assay: Antiviral activity against HIV-1 3B infected in human MT-2 cells assessed as reduction in p24 antigen level incubated for overnight measured on fourth day post infection by multi-cycle infection assay based sandwich ELISA; format: functional, organism-based; conditions: Human immunodeficiency virus 1, 3B, MT2
# Outline: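 Multi-cycle infection in MT-2 cells; read-out is reduction of p24 levels. IC50 derived from dose-response.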
# [23] = tested on: Human immunodeficiency virus 1; assay: Antiviral activity against HIV-1 pseudotyped virus expressing HIV-1 isolate D envelope QD435.100M.ENV.E1 assessed as reduction of luciferase production after 3 days by single-cycle neutralization assay; format: functional, organism-based; conditions: Human immunodeficiency virus 1, 72 h; outline: as §1
# [24] = tested on: Human immunodeficiency virus 1; assay: Antiviral activity against HIV-1 pseudotyped virus expressing HIV-1 isolate C envelope Du156, clone 12 (SVPC3) assessed as reduction of luciferase production after 3 days by single-cycle neutralization assay; format: functional, organism-based; conditions: Human immunodeficiency virus 1, 72 h; outline: as §1
# [25] = Binding affinity to HIV-1 capsid protein C-terminal domain M184A/W185A mutant at 20 uM by isothermal titration calorimetric analysis; parameters: species or system Human immunodeficiency virus 1
# Outline: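 ITC: 625 μM CTD M184A/W185A mutant titrated in 10 μL aliquots into 20 μM peptide in the cell. The integrated binding isotherm was fitted to a single-site binding equation to give Kd.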
# [26] = tested on: Human immunodeficiency virus 1; assay: Antiviral activity against HIV-1 pseudotyped virus expressing HIV-1 isolate AD envelope QA790.204I.ENV.E2 assessed as reduction of luciferase production after 3 days by single-cycle neutralization assay; format: functional, organism-based; conditions: Human immunodeficiency virus 1, 72 h; outline: as §1
# [27] = tested on: Human immunodeficiency virus 1; assay: Antiviral activity against HIV-1 pseudotyped virus expressing HIV-1 isolate C envelope HIV-25925-2, clone 22 assessed as reduction of luciferase production after 3 days by single-cycle neutralization assay; format: functional, organism-based; conditions: Human immunodeficiency virus 1, 72 h; outline: as §1
# [28] = Cytotoxicity against human MT2 cells after 4 days by XTT assay; format: cell-based
# [29] = tested on: Human immunodeficiency virus 1; assay: Antiviral activity against HIV-1 pseudotyped virus expressing HIV-1 isolate A envelope QF495.23M.ENV.B2 assessed as reduction of luciferase production after 3 days by single-cycle neutralization assay; format: functional, organism-based; conditions: Human immunodeficiency virus 1, 72 h; outline: as §1
# [30] = tested on: Human immunodeficiency virus 1; assay: Antiviral activity against HIV-1 pseudotyped virus expressing HIV-1 isolate D envelope QD435.100M.ENV.A4 assessed as reduction of luciferase production after 3 days by single-cycle neutralization assay; format: functional, organism-based; conditions: Human immunodeficiency virus 1, 72 h; outline: as §1
smiles,measurement,setting,value
CC[C@H](C)[C@H](NC(C)=O)C(=O)N[C@@H](CO)C(=O)N[C@@H](Cc1ccccc1)C(=O)N[C@@H]1CSCc2ccc(cc2)-c2ccc(cc2)CSC[C@@H](C(=O)N[C@@H](CCC(=O)O)C(=O)N[C@@H](CO)C(=O)NCC(=O)N[C@@H](CO)C(N)=O)NC(=O)[C@H](Cc2ccc(O)cc2)NC(=O)[C@H](Cc2ccc(O)cc2)NC(=O)[C@H](CC(=O)O)NC(=O)[C@H](CC(C)C)NC(=O)[C@H](CC(C)C)NC(=O)[C@H](CCC(=O)O)NC1=O,IC50,[1],3.5 µM
same,IC50,[2],15.4 µM
same,IC50,[3],7 µM
same,Kd,[4],7.4 µM
same,IC50,[5],4.6 µM
same,IC50,[6],15.4 µM
same,CC50 at 72 h,[7],> 103 µM
same,IC50,[8],7.7 µM
same,IC50,[9],15.4 µM
same,IC50,[10],4.4 µM
same,IC50,[11],1.4 µM
same,IC50,[12],1 µM
same,IC50,[13],15.4 µM
same,IC50,[14],3.7 µM
same,IC50,[15],3.4 µM
same,IC50,[16],6.3 µM
same,IC50,[17],1.6 µM
same,IC50,[18],3.6 µM
same,IC50,[19],1.9 µM
same,IC50,[20],4 µM
same,IC50,[21],15.4 µM
same,IC50,[22],2.8 µM
same,IC50,[23],15.4 µM
same,IC50,[24],17.9 µM
same,Kd,[25],17.5 µM
same,IC50,[26],7.7 µM
same,IC50,[27],1.1 µM
same,CC50 at 96 h,[28],> 103 µM
same,IC50,[29],10 µM
same,IC50,[30],1 µM
CC[C@H](C)[C@H](NC(C)=O)C(=O)N[C@@H](CO)C(=O)N[C@@H](Cc1ccccc1)C(=O)N[C@@H]1CSCc2ccc(cc2)-c2ccc(cc2)CSC[C@@H](C(=O)N[C@@H](CCC(=O)O)C(=O)N[C@@H](CO)C(=O)NCC(=O)N[C@@H](CO)C(N)=O)NC(=O)[C@H](Cc2ccc(O)cc2)NC(=O)[C@H](Cc2ccc(O)cc2)NC(=O)[C@H](CC(=O)O)NC(=O)[C@H](CC(C)C)NC(=O)[C@H](CC(C)C)NC(=O)[C@H](CCC(N)=O)NC1=O,CC50 at 72 h,[7],> 103 µM
same,IC50,[19],3.1 µM
same,IC50,[22],5.5 µM
same,CC50 at 96 h,[28],> 103 µM
CC[C@H](C)[C@H](NC(C)=O)C(=O)N[C@@H](CO)C(=O)N[C@@H](Cc1ccccc1)C(=O)N[C@@H]1CSCc2ccc(cc2)-c2ccc(cc2)CSC[C@@H](C(=O)N[C@@H](CCC(=O)O)C(=O)N[C@@H](CO)C(=O)NCC(=O)N[C@@H](CO)C(N)=O)NC(=O)[C@H](Cc2ccc(O)cc2)NC(=O)[C@H](Cc2ccc(O)cc2)NC(=O)[C@H](CC(N)=O)NC(=O)[C@H](CC(C)C)NC(=O)[C@H](CC(C)C)NC(=O)[C@H](CCC(=O)O)NC1=O,CC50 at 72 h,[7],> 102 µM
same,IC50,[19],1.8 µM
same,IC50,[22],8.8 µM
same,CC50 at 96 h,[28],> 102 µM
CC[C@H](C)[C@H](NC(C)=O)C(=O)N[C@@H](CO)C(=O)N[C@@H](Cc1ccccc1)C(=O)N[C@@H]1CSCc2ccc(cc2)-c2ccc(cc2)CSC[C@@H](C(=O)N[C@@H](CCC(=O)O)C(=O)N[C@@H](CO)C(=O)NCC(=O)N[C@@H](CO)C(N)=O)NC(=O)[C@H](Cc2ccc(O)cc2)NC(=O)[C@H](Cc2ccc(O)cc2)NC(=O)[C@H](CC(N)=O)NC(=O)[C@H](CC(C)C)NC(=O)[C@H](CC(C)C)NC(=O)[C@H](CCC(N)=O)NC1=O,CC50 at 72 h,[7],> 102 µM
same,IC50,[19],1.6 µM
same,IC50,[22],5.7 µM
same,CC50 at 96 h,[28],51 µM
